Results from ChEMBL document CHEMBL3351593, “Potent nonimmunosuppressive cyclophilin inhibitors with improved pharmaceutical properties and decreased transporter inhibition” (J Med Chem, 2014).
pEC50, pIC50, pKd: −log10 of the molar value.

What was measured:
[1] = system: Hepatitis C virus; test: Antiviral activity against HCV subtype 1b in human Huh7.5 cells expressing subgenomic HCV replicons and coexpressing luciferase reporter gene; assay type: functional, cell-based, Hepacivirus hominis; settings: genotype 1b, Huh-7
How it was run: (§1)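 Stable Huh7.5 lines carrying genotype 1a or 1b subgenomic replicons with luciferase reporter, made by RNA electroporation and G418 selection. Assay run in phenol red-free DMEM without G418, sixteen half-log compound dilutions, in triplicate. Luciferase signal read after 72 h relative to DMSO controls, giving EC50.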

[2] = target: Peptidyl-prolyl cis-trans isomerase A (Homo sapiens, UniProt P62937); test: Binding affinity to human cyclophilin A by surface plasmon resonance method
Peptidyl-prolyl cis-trans isomerase A, sequence (P62937 whole entry): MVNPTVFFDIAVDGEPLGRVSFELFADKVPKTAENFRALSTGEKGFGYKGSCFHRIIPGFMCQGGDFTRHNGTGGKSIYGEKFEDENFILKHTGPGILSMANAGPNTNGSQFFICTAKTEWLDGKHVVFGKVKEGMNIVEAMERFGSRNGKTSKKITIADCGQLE

[3] = target: T1, Solute carrier organic anion transporter family member 1B1 (Homo sapiens, UniProt Q9Y6L6); test: Inhibition of OATP1B1 (unknown origin) expressed in CHO cells using 8-fluorescein-cAMP substrate by fluorescent photometry; assay type: ADME, cell-based
T1 sequence (Q9Y6L6 whole entry): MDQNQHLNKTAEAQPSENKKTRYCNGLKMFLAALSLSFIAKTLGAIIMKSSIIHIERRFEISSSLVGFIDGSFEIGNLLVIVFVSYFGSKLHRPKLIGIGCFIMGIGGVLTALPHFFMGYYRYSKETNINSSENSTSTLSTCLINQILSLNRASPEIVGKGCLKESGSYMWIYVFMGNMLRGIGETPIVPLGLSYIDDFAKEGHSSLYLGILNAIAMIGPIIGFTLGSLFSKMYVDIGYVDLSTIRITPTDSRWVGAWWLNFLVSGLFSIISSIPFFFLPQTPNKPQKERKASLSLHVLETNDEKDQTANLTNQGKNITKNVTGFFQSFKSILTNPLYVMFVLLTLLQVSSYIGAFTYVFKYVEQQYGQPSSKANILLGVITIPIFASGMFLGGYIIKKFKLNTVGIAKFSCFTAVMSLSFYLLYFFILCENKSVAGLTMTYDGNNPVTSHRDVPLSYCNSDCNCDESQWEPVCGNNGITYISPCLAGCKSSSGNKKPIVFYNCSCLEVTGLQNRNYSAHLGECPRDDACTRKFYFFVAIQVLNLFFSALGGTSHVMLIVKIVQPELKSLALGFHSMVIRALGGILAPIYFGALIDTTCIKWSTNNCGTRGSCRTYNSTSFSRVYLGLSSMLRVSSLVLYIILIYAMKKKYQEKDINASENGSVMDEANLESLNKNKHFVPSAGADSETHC
How it was run: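 CHO-OATP1B1 cells and vector control cells cultured 2 days, then washed and equilibrated 15 min in HBSS + 10 mM HEPES. Exposed 10 min to 2.5 μM 8-fluorescein-cAMP with inhibitor at 0−30 μM (up to 1% DMSO). Cells washed and lysed, uptake measured by fluorescence, and IC50 taken from the concentration-response curve.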

[4] = target: Peptidyl-prolyl cis-trans isomerase F, mitochondrial (Homo sapiens, UniProt P30405); test: Binding affinity to human cyclophilin F by surface plasmon resonance method
Peptidyl-prolyl cis-trans isomerase F, mitochondrial, sequence (P30405 whole entry): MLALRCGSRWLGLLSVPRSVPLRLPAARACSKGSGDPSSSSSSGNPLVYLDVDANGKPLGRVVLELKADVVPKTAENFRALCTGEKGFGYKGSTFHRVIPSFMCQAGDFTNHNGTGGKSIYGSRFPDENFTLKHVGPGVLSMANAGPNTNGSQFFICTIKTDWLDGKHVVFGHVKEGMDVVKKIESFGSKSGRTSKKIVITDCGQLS
How it was run: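 Surface plasmon resonance with biotinylated cyclophilin protein, single-cycle kinetics. Running buffer 10 mM HEPES pH 7.4, 150 mM NaCl, 0.05% P20, 3% DMSO, with inhibitor present. Compound injected at several concentrations, 1 min contact each at 50 μL/min, then 10 min final dissociation. kon, koff and KD obtained from a 1:1 binding model fit.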

[5] = system: PBMC; test: Cytotoxicity against PHA-stimulated human PBMC by 5-bromo-2'-deoxyuridine incorporation assay; assay type: cell-based
How it was run: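 Fresh PBMCs from two human donors in X-VIVO 15 medium, stimulated with PHA. Seven concentrations taken from a half-log series. Incubated 60 h at 37 °C, 5% CO2, with BrdU added for the final 12 h. Incorporation read by anti-BrdU ELISA at 450 nm. Percent inhibition against PHA-stimulated untreated cells after background subtraction, four-parameter fit giving IC50.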

[6] = system: Hepatitis C virus; test: Antiviral activity against HCV subtype 1b in human Huh7.5 cells expressing subgenomic HCV replicons and coexpressing luciferase reporter gene in presence of 40% human serum; assay type: functional, cell-based, Hepacivirus hominis; settings: genotype 1b, Huh-7
How it was run: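 Genotype 1b luciferase replicon in Huh7.5 cells with 40% human serum added to the assay medium, in phenol red-free DMEM without G418. Sixteen half-log dilutions in triplicate. Luciferase read after 72 h relative to DMSO-treated cells, giving EC50.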

[7] = Cytotoxicity against human MT4 cells by CDCF probe based assay; assay type: cell-based
[8] = system: Hepatitis C virus; test: Antiviral activity against HCV subtype 1a in human Huh7.5 cells expressing subgenomic HCV replicons and coexpressing luciferase reporter gene; assay type: functional, cell-based, Hepacivirus hominis; settings: Huh-7; how it was run: as §1
[9] = target: Peptidyl-prolyl cis-trans isomerase B (Homo sapiens, UniProt P23284); test: Binding affinity to human cyclophilin B by surface plasmon resonance method
Peptidyl-prolyl cis-trans isomerase B, sequence (P23284 whole entry): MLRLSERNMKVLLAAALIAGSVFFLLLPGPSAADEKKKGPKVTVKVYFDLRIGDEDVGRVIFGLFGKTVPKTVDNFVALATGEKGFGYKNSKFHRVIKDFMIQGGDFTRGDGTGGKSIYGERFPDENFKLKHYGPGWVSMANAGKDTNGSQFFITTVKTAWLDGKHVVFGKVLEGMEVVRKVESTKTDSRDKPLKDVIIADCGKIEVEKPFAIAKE
How it was run: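 Biotinylated cyclophilin proteins examined by single-cycle kinetics SPR. Running buffer 10 mM HEPES pH 7.4, 150 mM NaCl, 0.05% P20, 3% DMSO, with inhibitor. Each concentration injected for 1 min at 50 μL/min, then 10 min dissociation. kon, koff and KD obtained from a 1:1 binding fit.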

[10] = target: Cytochrome P450 3A4 (Homo sapiens, UniProt P08684); test: Time dependent inhibition of CYP3A4 (unknown origin); assay type: ADME; settings: TDE = time-dependent effect
Cytochrome P450 3A4, sequence (P08684 whole entry): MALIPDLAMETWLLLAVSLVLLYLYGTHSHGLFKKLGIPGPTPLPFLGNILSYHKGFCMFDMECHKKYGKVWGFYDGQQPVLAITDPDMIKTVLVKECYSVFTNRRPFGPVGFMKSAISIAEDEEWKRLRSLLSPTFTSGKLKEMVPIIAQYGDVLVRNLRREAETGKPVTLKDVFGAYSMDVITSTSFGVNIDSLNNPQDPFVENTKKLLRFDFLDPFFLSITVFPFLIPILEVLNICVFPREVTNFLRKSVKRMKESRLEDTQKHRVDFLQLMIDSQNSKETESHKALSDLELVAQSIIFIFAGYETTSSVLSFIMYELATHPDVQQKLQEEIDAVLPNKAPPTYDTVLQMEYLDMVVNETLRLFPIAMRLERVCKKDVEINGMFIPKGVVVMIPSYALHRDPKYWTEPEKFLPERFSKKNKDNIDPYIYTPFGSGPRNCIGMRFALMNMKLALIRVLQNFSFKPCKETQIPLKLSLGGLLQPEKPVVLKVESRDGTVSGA

| Compound | pEC50 [1] | pKd [2] | pIC50 [3] | pKd [4] | pIC50 [5] | pEC50 [6] | CC50 [7] [nM] | pEC50 [8] | pKd [9] | inhibition (INH) [10] |
| --- | --- | --- | --- | --- | --- | --- | --- | --- | --- | --- |
| C/C=C/C[C@@H](C)[C@@H](O)[C@H]1C(=O)N[C@@H](CC)C(=O)N(C)[C@H](C)C(=O)N(C)[C@@H]([C@H](C)CN2CCC(F)(F)C2)C(=O)N[C@@H](C(C)C)C(=O)N(C)[C@@H](CC(C)C)C(=O)N[C@@H](C)C(=O)N[C@H](C)C(=O)N(C)[C@@H](CC(C)C)C(=O)N(C)[C@@H](CC(C)C)C(=O)N(C)[C@@H](C(C)C)C(=O)N1C | 7.36 | 8.40 | – | – | – | – | – | – | – | – |
| C/C=C/C[C@@H](C)[C@@H](O)[C@H]1C(=O)N[C@@H](CC)C(=O)N(C)[C@H](C)C(=O)N(C)[C@@H]([C@H](C)CN2CCC(C#N)CC2)C(=O)N[C@@H](C(C)C)C(=O)N(C)[C@@H](CC(C)C)C(=O)N[C@@H](C)C(=O)N[C@H](C)C(=O)N(C)[C@@H](CC(C)C)C(=O)N(C)[C@@H](CC(C)C)C(=O)N(C)[C@@H](C(C)C)C(=O)N1C | 7.54 | 8.85 | – | – | – | – | – | – | – | – |
| C/C=C/C[C@@H](C)[C@@H](O)[C@H]1C(=O)N[C@@H](CC)C(=O)N(C)[C@H](C)C(=O)N(C)[C@@H]([C@H](C)COCCN2CCOCC2)C(=O)N[C@@H](C(C)C)C(=O)N(C)[C@@H](CC(C)C)C(=O)N[C@@H](C)C(=O)N[C@H](C)C(=O)N(C)[C@@H](CC(C)C)C(=O)N(C)[C@@H](CC(C)C)C(=O)N(C)[C@@H](C(C)C)C(=O)N1C | 7.44 | 8.96 | 5.19 | – | – | – | – | – | – | – |
| C/C=C/C[C@@H](C)[C@@H](O)[C@H]1C(=O)N[C@@H](CC)C(=O)N(C)[C@H](C)C(=O)N(C)[C@@H]([C@H](C)CN(C)CCOC)C(=O)N[C@@H](C(C)C)C(=O)N(C)[C@@H](CC(C)C)C(=O)N[C@@H](C)C(=O)N[C@H](C)C(=O)N(C)[C@@H](CC(C)C)C(=O)N(C)[C@@H](CC(C)C)C(=O)N(C)[C@@H](C(C)C)C(=O)N1C | 7.38 | 8.74 | 5.70 | – | – | – | – | – | – | – |
| C/C=C/C[C@@H](C)[C@@H](O)[C@H]1C(=O)N[C@@H](CC)C(=O)N(C)[C@H](C)C(=O)N(C)[C@@H]([C@H](C)CC#N)C(=O)N[C@@H](C(C)C)C(=O)N(C)[C@@H](CC(C)C)C(=O)N[C@@H](C)C(=O)N[C@H](C)C(=O)N(C)[C@@H](CC(C)C)C(=O)N(C)[C@@H](CC(C)C)C(=O)N(C)[C@@H](C(C)C)C(=O)N1C | 7.55 | 8.89 | 6.00 | – | – | – | – | – | – | – |
| C/C=C/C[C@@H](C)[C@@H](O)[C@H]1C(=O)N[C@@H](CC)C(=O)N(C)CC(=O)N(C)[C@@H]([C@@H](C)CC)C(=O)N[C@@H](C(C)C)C(=O)N(C)[C@@H](CC(C)C)C(=O)N[C@@H](C)C(=O)N[C@H](C)C(=O)N(C)[C@@H](CC(C)C)C(=O)N(C)[C@@H](CC(C)C)C(=O)N(C)[C@@H](C(C)C)C(=O)N1C [NIM811] | 7.01 | 8.12 | – | 8.38 | 5.62 | 6.68 | 13000 | 6.66 | 8.13 | – |
| C/C=C/C[C@@H](C)[C@@H](O)[C@H]1C(=O)N[C@@H](CC)C(=O)N(C)[C@H](C)C(=O)N(C)[C@@H]([C@H](C)CN2CCCOCC2)C(=O)N[C@@H](C(C)C)C(=O)N(C)[C@@H](CC(C)C)C(=O)N[C@@H](C)C(=O)N[C@H](C)C(=O)N(C)[C@@H](CC(C)C)C(=O)N(C)[C@@H](CC(C)C)C(=O)N(C)[C@@H](C(C)C)C(=O)N1C | 7.43 | 8.72 | 5.74 | – | – | – | – | – | – | – |
| C/C=C/C[C@@H](C)[C@@H](O)[C@H]1C(=O)N[C@@H](CC)C(=O)N(C)[C@H](C)C(=O)N(C)[C@@H]([C@H](C)CN2CC3CCC(C2)O3)C(=O)N[C@@H](C(C)C)C(=O)N(C)[C@@H](CC(C)C)C(=O)N[C@@H](C)C(=O)N[C@H](C)C(=O)N(C)[C@@H](CC(C)C)C(=O)N(C)[C@@H](CC(C)C)C(=O)N(C)[C@@H](C(C)C)C(=O)N1C | 7.38 | 8.60 | 5.74 | – | – | – | – | – | – | – |
| C/C=C/C[C@@H](C)[C@@H](O)[C@H]1C(=O)N[C@@H](CC)C(=O)N(C)[C@H](C)C(=O)N(C)[C@@H]([C@H](C)COC)C(=O)N[C@@H](C(C)C)C(=O)N(C)[C@@H](CC(C)C)C(=O)N[C@@H](C)C(=O)N[C@H](C)C(=O)N(C)[C@@H](CC(C)C)C(=O)N(C)[C@@H](CC(C)C)C(=O)N(C)[C@@H](C(C)C)C(=O)N1C | 7.44 | 8.77 | 5.55 | – | – | – | – | – | – | – |
| C/C=C/C[C@@H](C)[C@@H](O)[C@H]1C(=O)N[C@@H](CC)C(=O)N(C)C(SCCN(C)C)C(=O)N(C)[C@@H](CC(C)(C)O)C(=O)N[C@@H](C(C)C)C(=O)N(C)[C@@H](CC(C)C)C(=O)N[C@@H](C)C(=O)N[C@H](C)C(=O)N(C)[C@@H](CC(C)C)C(=O)N(C)[C@@H](CC(C)C)C(=O)N(C)[C@@H](C(C)C)C(=O)N1C (single isomer, unassigned) [SCY 635] | 6.66 | – | – | 8.51 | 5.33 | 6.72 | – | 6.58 | 8.54 | – |
| C/C=C/C[C@@H](C)[C@@H](O)[C@H]1C(=O)N[C@@H](CC)C(=O)N(C)[C@H](C)C(=O)N(C)[C@@H]([C@H](C)CCN2CCOCC2)C(=O)N[C@@H](C(C)C)C(=O)N(C)[C@@H](CC(C)C)C(=O)N[C@@H](C)C(=O)N[C@H](C)C(=O)N(C)[C@@H](CC(C)C)C(=O)N(C)[C@@H](CC(C)C)C(=O)N(C)[C@@H](C(C)C)C(=O)N1C | 7.54 | 8.96 | – | – | – | – | – | – | – | tde |
| C/C=C/C[C@@H](C)[C@@H](O)[C@H]1C(=O)N[C@@H](CC)C(=O)N(C)[C@H](C)C(=O)N(C)[C@@H]([C@H](C)CN2CCOCC2)C(=O)N[C@@H](C(C)C)C(=O)N(C)[C@@H](CC(C)C)C(=O)N[C@@H](C)C(=O)N[C@H](C)C(=O)N(C)[C@@H](CC(C)C)C(=O)N(C)[C@@H](CC(C)C)C(=O)N(C)[C@@H](C(C)C)C(=O)N1C | 7.48 | 8.51 | 5.37 | – | – | – | – | – | – | – |
